Assay [1] deals with P388. The assay is described as follows: Percentage increase in life span of murine leukemia P388 resistant to 5-FU, at a dose 108 mg/kg. Type of assay: functional. To be noted: Mus musculus. The method in brief: (§1)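 P-388 model in male BDF₁ mice, six per group, average weight 23 g: 1×10^6 cells ip on day 0, then compound in 0.9% saline ip daily ×5 from 24 h. Mice were observed up to 60 days. % ILS = (T/C − 1) × 100, using median survival of treated mice versus saline-treated controls.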

The test system of assay [2] is P388. The assay is described as follows: Percentage increase in life span of murine leukemia P388 resistant to 5-FU, at a dose 180 mg/kg. Type of assay: functional. To be noted: Mus musculus. The method in brief:
as §1

Assay [3] relates to P388. In words: Percentage increase in life span of murine leukemia P388 sensitive to 5-FU at dose 108 mg/kg. Type of assay: functional. As to conditions: Mus musculus. The method in brief: as §1
Assay [4] has as its system P388. In words: Percentage increase in life span of murine leukemia P388 sensitive to 5-FU at dose 180 mg/kg. Type of assay: functional. As to conditions: Mus musculus. The method in brief:
as §1

The subject of assay [5] is P388. In words: Average percentage weight change on day 6 in murine leukemia P388 resistant to 5-FU at dose 108 mg/kg. Type of assay: functional, Mus musculus. The method in brief: (§2)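 Male BDF₁ mice, six per group, average weight 23 g, were inoculated ip on day 0 with 1×10^6 P-388 leukemia cells, either 5-FU-sensitive or 5-FU-resistant. Compound in 0.9% saline was given ip once daily for 5 consecutive days, starting 24 h after tumor transplantation. Saline-treated animals served as controls.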

For assay [6], the system named is P388. The assay is described as follows: Average percentage weight change on day 6 in murine leukemia P388 resistant to 5-FU at dose 300 mg/Kg. Type of assay: functional, Mus musculus. The gist of the method:
as §2

In assay [7] the test system is P388. In words: Percentage increase in life span of murine leukemia P388 sensitive to 5-FU at dose 300 mg/kg. Type of assay: functional. As to conditions: Mus musculus. The method in brief:
as §1

Assay [8] relates to P388. In words: Percentage increase in life span of murine leukemia P388 sensitive to 5-FU at dose 500 mg/kg. Type of assay: functional. To be noted: Mus musculus. The gist of the method:
as §1

In assay [9] the test system is P388. The assay is described as follows: Average percentage weight change on day 6 in murine leukemia P388 sensitive to 5-FU at a dose 108 mg/kg. Type of assay: functional, Mus musculus. The gist of the method: as §2
For assay [10], the system named is P388. The assay is described as follows: Average percentage weight change on day 6 in murine leukemia P388 sensitive to 5-FU at a dose 180 mg/kg. Type of assay: functional, Mus musculus. The method in brief: as §2
The test system of assay [11] is P388. The assay is described as follows: Average percentage weight change on day 6 in murine leukemia P388 sensitive to 5-FU at dose 300 mg/kg. Type of assay: functional, Mus musculus. The method in brief:
as §2

Assay [12] concerns P388. In words: Average percentage weight change on day 6 in murine leukemia P388 sensitive to 5-FU at dose 500 mg/kg. Type of assay: functional, Mus musculus. The gist of the method:
as §2

The subject of assay [13] is P388. The assay is described as follows: Median survival time (MST) of murine leukemia P388 (1*10e 6 cells) sensitive to 5-FU in mice, dose of 300 mg/kg(ip). Type of assay: functional, Mus musculus. The method in brief:
(§3)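 Male BDF₁ mice, six per group, average weight 23 g, were inoculated ip with 1×10^6 P-388 cells on day 0. Compound in 0.9% saline was given ip daily for 5 days from 24 h post-implant. Mice were followed for 60 days or until death, and median survival time was recorded. Saline-treated controls numbered 20 mice.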

In assay [14] the test system is P388. In words: Median survival time (MST) of murine leukemia P388 (1*10e 6 cells) sensitive to 5-FU in mice, dose of 500 mg/kg(ip). Type of assay: functional, Mus musculus. The gist of the method: as §3
The subject of assay [15] is P388. The assay is described as follows: Median survival time (MST) of murine leukemia P388 (1*10e 6 cells) resistant to 5-FU in mice, dose of 108 mg/kg(ip). Type of assay: functional, Mus musculus. The gist of the method:
as §3

Assay [16] has as its system P388. In words: Median survival time (MST) of murine leukemia P388 (1*10e 6 cells) resistant to 5-FU in mice, dose of 180 mg/kg(ip). Type of assay: functional, Mus musculus. The method in brief: as §3
Assay [17] concerns P388. In words: Median survival time (MST) of murine leukemia P388 (1*10e 6 cells) sensitive to 5-FU in mice at dose of 108 mg/kg(ip). Type of assay: functional, Mus musculus. The gist of the method: as §3
Assay [18] deals with P388. The assay is described as follows: Median survival time (MST) of murine leukemia P388 (1*10e 6 cells) sensitive to 5-FU in mice at dose of 180 mg/kg(ip). Type of assay: functional, Mus musculus. The gist of the method: as §3
Assay [19] has as its system P388. In words: Average percentage weight change on day 6 in murine leukemia P388 resistant to 5-FU at dose 180 mg/kg. Type of assay: functional, Mus musculus. The gist of the method: as §2
For assay [20], the system named is P388. In words: Median survival time (MST) of murine leukemia P388 (1*10e 6 cells) resistant to 5-FU in mice, dose of 300 mg/kg(ip). Type of assay: functional, Mus musculus. The gist of the method:
as §3

Assay [21] concerns P388. In words: Percentage increase in life span of murine leukemia P388 resistant to 5-FU, at a dose 20 mg/kg. Type of assay: functional. To be noted: Mus musculus. The gist of the method: as §1
Assay [22] has as its system P388. The assay is described as follows: Percentage increase in life span of murine leukemia P388 resistant to 5-FU, at a dose 15 mg/kg. Type of assay: functional. As to conditions: Mus musculus. The method in brief: as §1
In assay [23] the test system is P388. In words: Percentage increase in life span of murine leukemia P388 resistant to 5-FU, at a dose 35 mg/kg. Type of assay: functional. As to conditions: Mus musculus. The gist of the method: as §1
The subject of assay [24] is P388. The assay is described as follows: Percentage increase in life span of murine leukemia P388 sensitive to 5-FU, at a dose 20 mg/kg. Type of assay: functional. As to conditions: Mus musculus. The method in brief:
as §1

For assay [25], the system named is P388. The assay is described as follows: Percentage increase in life span of murine leukemia P388 sensitive to 5-FU, at a dose 35 mg/kg. Type of assay: functional. To be noted: Mus musculus. The method in brief:
as §1

For assay [26], the system named is P388. The assay is described as follows: Average percentage weight change on day 6 in murine leukemia P388 resistant to 5-FU at a dose of 15 mg/kg. Type of assay: functional, Mus musculus. The method in brief: (§4)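 Male BDF₁ mice, six per group, average weight 23 g, were given 1×10^6 P-388 cells ip on day 0. Compound in 0.9% saline was dosed ip once daily for 5 consecutive days, starting 24 h after tumour transplant.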

Assay [27] relates to P388. In words: Average percentage weight change on day 6 in murine leukemia P388 resistant to 5-FU at a dose of 20 mg/Kg. Type of assay: functional, Mus musculus. The method in brief:
as §4

The test system of assay [28] is P388. The assay is described as follows: Average percentage weight change on day 6 in murine leukemia P388 resistant to 5-FU at a dose of 35 mg/kg. Type of assay: functional, Mus musculus. The method in brief: as §4
In assay [29] the test system is P388. In words: Average percentage weight change on day 6 in murine leukemia P388 sensitive to 5-FU at a dose of 20 mg/kg. Type of assay: functional, Mus musculus. The method in brief: as §4
Assay [30] concerns P388. In words: Average percentage weight change on day 6 in murine leukemia P388 sensitive to 5-FU at a dose of 35 mg/kg. Type of assay: functional, Mus musculus. The method in brief:
as §4

The subject of assay [31] is P388. In words: Median survival time (MST) of murine leukemia P388 (1*10e 6 cells) resistant to 5-FU in […] mice, dose of 35 mg/kg(ip). Type of assay: functional, Mus musculus. The gist of the method:
as §3

Assay [32] concerns P388. In words: Median survival time (MST) of murine leukemia P388 (1*10e 6 cells) sensitive to 5-FU in mice, dose of 20 mg/kg(ip). Type of assay: functional, Mus musculus. The method in brief:
as §3

Assay [33] deals with P388. The assay is described as follows: Median survival time (MST) of murine leukemia P388 (1*10e 6 cells) sensitive to 5-FU in mice, dose of 35 mg/kg(ip). Type of assay: functional, Mus musculus. The gist of the method:
as §3

Assay [34] relates to P388. In words: Median survival time (MST) of murine leukemia P388 (1*10e 6 cells) resistant to 5-FU in mice, dose of 15 mg/kg(ip). Type of assay: functional, Mus musculus. The method in brief: as §3
Assay [35] relates to P388. In words: Median survival time (MST) of murine leukemia P388 (1*10e 6 cells) resistant to 5-FU in mice, dose of 20 mg/kg (i.p.). Type of assay: functional, Mus musculus. As to conditions: route intraperitoneal. The method in brief:
as §3

Consider `O=c1[nH]c(=O)n([C@H]2C[C@H](O)[C@@H](COP3(=O)NCCCO3)O2)cc1F` (stereo not given in full), for which the figures for the ILS at 108 mg/kg in [1] and in assay [3] were 0% and 33%, respectively. The ILS at 180 mg/kg in assay [2] stood at 0%; in assay [4] it was 44%. Also, the Weight change in assay [5] is -3.4%; in assay [6], -5%; in assay [9], -6.6%; in [10], -13.9%; in assay [11], -15.7%; in assay [12], -17.9%. Also, the Weight change in assay [19] was -3.7%. In addition, the ILS at 300 mg/kg in assay [7] is 55%. Moreover, the ILS at 500 mg/kg in assay [8] came to 89%. For the same compound, the MST in [13] was 14 days; in assay [14], 17 days; in assay [15], 10 days; in assay [16] it was 10 days; in assay [17] it was 12 days; in assay [18], 13 days. The compound further returned an MST in assay [20] of 9 days.

For the compound `O=c1[nH]cc(F)c(=O)[nH]1` [FLUOROURACIL], the ILS at 20 mg/kg was found to be 10% in [21] and 111% in assay [24]. Moreover, the ILS at 15 mg/kg in [22] was 10%. The ILS at 35 mg/kg is -10% in assay [23] and -11% in assay [25]. Besides, the Weight change in assay [26] is given as -6.2%; in [27], -3.9%; in assay [28] it was -14.2%; in [29] it was -16.5%; in [30] it was -21.8%. Moreover, the MST in assay [31] turned out to be 9 days; in [32], 19 days; in [33], 8 days; in assay [34], 11 days; in assay [35], 11 days.

The values above are taken from ChEMBL document CHEMBL1122269, “Synthesis and biological evaluation of neutral derivatives of 5-fluoro-2'-deoxyuridine 5'-phosphate” (1983).
